Measured values reported in ChEMBL document CHEMBL3616459, “Antimicrobial peptides with potential for biofilm eradication: synthesis and structure activity relationship studies of battacin peptides” (J Med Chem, 2015).
In brackets after ≈: the same amount, converted by molar mass. Activity calls are given as the source filed them. The calls are words filed in the database; no cut-off is given here. Non-standard residues stand in square brackets, D forms with d. Residues, ends and D or L forms follow the SMILES beside them. ξ: configuration not given here. *: point of attachment. Hexanoyl(4ξ-Me) = CCC(C)CCC(=O)*; dDab = NCC[C@@H](N)C(=O)O; Dab = NCC[C@H](N)C(=O)O

Legend:
[1] = system: Staphylococcus aureus; assay: Antimicrobial activity against Staphylococcus aureus assessed as complete cell lysis at 2 times MIC […]; format: functional, organism-based
[2] = system: Pseudomonas aeruginosa; assay: Antimicrobial activity against Pseudomonas aeruginosa assessed as complete cell lysis at 2 times MIC […]; format: functional, organism-based
[3] = system: Staphylococcus aureus; assay: Bactericidal activity against Staphylococcus aureus at 4 to 20 times MIC after 24 hrs by time-kill assay; format: functional, organism-based
Procedure, shortened: (§1)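 Time-kill assay. Overnight culture diluted in LB to mid-log phase, 10^5–10^8 CFU/mL; 100 μL added to 10 mL peptide in LB at 1×, 2×, 4× and 20× MIC. Incubated with shaking at 100 rpm, at 28 °C (Ea1501, Psa) or 37 °C (E. coli, P. aeruginosa, S. aureus). Samples at 0, 0.5, 1, 3, 6, 9 and 24 h serially diluted in 0.9% saline and plated; colonies counted after 24 h. Run in duplicate. Bactericidal means ≥2-log10 CFU/mL drop versus the no-antibiotic control.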

[4] = system: Pseudomonas aeruginosa; assay: Antimicrobial activity against Pseudomonas aeruginosa after 24 hrs by spectrophotometry; format: functional
[5] = system: Pseudomonas syringae; assay: Bactericidal activity against Pseudomonas syringae pv. actinidiae 16027 at 1 to 2 times MIC after 9 hrs by time-kill assay; format: functional, organism-based; procedure, shortened: as §1
[6] = system: Pseudomonas aeruginosa; assay: Bactericidal activity against Pseudomonas aeruginosa at 20 times MIC after 24 hrs by time-kill assay relative to control; format: functional, organism-based; procedure, shortened: as §1
[7] = system: Staphylococcus aureus; assay: Bactericidal activity against Staphylococcus aureus at 4 to 20 times MIC after 3 hrs by time-kill assay; format: functional, organism-based; procedure, shortened: as §1
[8] = system: Erwinia amylovora; assay: Bactericidal activity against Erwinia amylovora 1501 at 2 to 20 times MIC after 9 hrs by time-kill assay; format: functional, organism-based; procedure, shortened: as §1
[9] = Hemolytic activity in mouse erythrocytes at 100 uM to 1 mM after 1 hr by spectrophotometry; format: ADME, cell-based, Erythrocyte; details: read-out: Activity
Procedure, shortened: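 100 μL peptide (1 μM–1 mM in Tris buffer) plus 100 μL cells, incubated 1 h at 37 °C, triplicates. After centrifugation, supernatant A540 read. Percent hemolysis calculated relative to buffer (0%) and 0.1% Triton X-100 (100%) controls.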

[10] = system: Erwinia amylovora; assay: Antimicrobial activity against Erwinia amylovora 1501 after 24 hrs by spectrophotometry; format: functional; details: Erwinia amylovora, 1501, 24 h
Procedure, shortened: (§2)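 Broth microdilution in Luria broth. Overnight culture from a single colony, grown at 28 °C (Ea1501, Psa) or 37 °C (E. coli, S. aureus), adjusted to OD600 0.6. Peptide dissolved in LB with 0.5% acetic acid as a dilution series; 50 μL peptide plus 50 μL culture per well, triplicates.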

[11] = system: Pseudomonas aeruginosa; assay: Bactericidal activity against Pseudomonas aeruginosa assessed as reduction in bacterial count at 2 to 4 times MIC after 24 hrs by time-kill assay relative to control; format: functional; procedure, shortened: as §1
[12] = system: Escherichia coli; assay: Bactericidal activity against Escherichia coli assessed as reduction in bacterial count at 2 to 4 times MIC after 24 hrs by time-kill assay relative to control; format: functional, organism-based; procedure, shortened: as §1
[13] = system: Staphylococcus aureus; assay: Bactericidal activity against Staphylococcus aureus by time-kill assay; format: functional, organism-based; procedure, shortened: as §1
[14] = system: Staphylococcus aureus; assay: Inhibition of Staphylococcus aureus biofilm formation at 10 to 25 uM after 48 hrs; format: functional, organism-based
Procedure, shortened: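 P. aeruginosa or S. aureus biofilms grown 48 h on coverslips in 12-well plates, with peptide added at inoculation at 5, 10, 25, 50 or 100 μM. Coverslips rinsed, dried at 50 °C and stained with BacLight (SYTO 9/propidium iodide) for 25 min in the dark at room temperature. Examined by fluorescence microscopy at 1000×.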

[15] = system: Escherichia coli; assay: Antimicrobial activity against Escherichia coli assessed as complete cell lysis at 2 times MIC measured after 24 hrs by scanning electron microscopy; format: functional, organism-based
Procedure, shortened: (§3)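 Bacteria grown to OD600 0.3 in LB on glass slides for 24 h, then washed with 10 mM sodium phosphate pH 7.4. Treated 20 min with peptide in LB at twice the upper limit of its MIC, washed, and fixed in 4% glutaraldehyde 1 h. Dehydrated through graded ethanol, dried at 60 °C, platinum coated, and imaged by SEM at 10 kV.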

[16] = system: Erwinia amylovora; assay: Bactericidal activity against Erwinia amylovora 1501 at 2 to 20 times MIC up to 6 hrs by time-kill assay; format: functional, organism-based; procedure, shortened: as §1
[17] = system: Pseudomonas syringae pv. actinidiae; assay: Antimicrobial activity against Pseudomonas syringae pv. actinidiae 16027 preformed biofilms after 48 hrs by crystal violet staining-based microscopy; format: functional
Procedure, shortened: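 Psa16027 biofilms formed 48 h without peptide, then washed. 100 μL of peptide (1, 5 or 50 μM) in LB, or LB alone, added and incubated a further 24 h at 28 °C. Crystal violet staining followed, with A560 estimation of biofilm mass and microscopy.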

[18] = system: Pseudomonas syringae; assay: Bactericidal activity against Pseudomonas syringae pv. actinidiae 16027 at 20 times MIC up to 1 hr by time-kill assay; format: functional, organism-based; procedure, shortened: as §1
[19] = system: Staphylococcus aureus; assay: Bactericidal activity against Staphylococcus aureus at 1 to 2 times MIC after 24 hrs by time-kill assay; format: functional, organism-based; procedure, shortened: as §1
[20] = system: Erwinia amylovora; assay: Antimicrobial activity against streptomycin-resistant Erwinia amylovora after 24 hrs by spectrophotometry; format: functional
Procedure, shortened: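 Broth microdilution in Luria broth; overnight culture grown at 28 °C, adjusted to OD600 0.6, mixed 1:1 with a dilution series of peptide prepared in LB containing 0.5% acetic acid. Three replicates per concentration.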

[21] = system: Pseudomonas syringae; assay: Inhibition of Pseudomonas syringae pv. actinidiae 16027 biofilm formation at 5 uM after 48 hrs; format: functional
Procedure, shortened: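 Psa16027 overnight culture (OD600 0.3) grown at 28 °C in LB. 50 μL peptide in LB (1–100 μM) plus 50 μL diluted culture, triplicates, incubated 48 h at 28 °C at 50 rpm. Wells stained with 1% crystal violet for 5 min and washed; stain solubilized in 96% ethanol and A560 read as biofilm mass. For imaging, 12-well plates were used and stained biofilms viewed at 400×.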

[22] = system: Pseudomonas syringae; assay: Bactericidal activity against Pseudomonas syringae pv. actinidiae 16027 at 4 times MIC up to 6 hrs by time-kill assay; format: functional, organism-based; procedure, shortened: as §1
[23] = system: Staphylococcus aureus; assay: Ratio of gentamycin MIC to compound MIC for Staphylococcus aureus after 24 hrs by spectrophotometry; format: functional
[24] = system: Escherichia coli; assay: Bactericidal activity against Escherichia coli assessed as reduction in bacterial count at 2 to 4 times MIC up to 9 hrs by time-kill assay relative to control; format: functional; procedure, shortened: as §1
[25] = system: Staphylococcus aureus; assay: Bactericidal activity against Staphylococcus aureus at 1 to 2 times MIC after 6 hrs by time-kill assay; format: functional, organism-based; procedure, shortened: as §1
[26] = system: Erwinia amylovora; assay: Bactericidal activity against Erwinia amylovora 1501 at MIC […] by time-kill assay; format: functional, organism-based
[27] = Antimicrobial activity against Pseudomonas syringae pv. actinidiae 16027 after 24 hrs by spectrophotometry; format: functional; details: Pseudomonas syringae, 16027, 24 h; procedure, shortened: as §2
[28] = system: Pseudomonas syringae; assay: Bactericidal activity against Pseudomonas syringae pv. actinidiae 16027 by time-kill assay; format: functional, organism-based; procedure, shortened: as §1
[29] = system: Escherichia coli; assay: Bactericidal activity against Escherichia coli assessed as reduction in bacterial count at 20 times MIC up to 3 hrs by time-kill assay relative to control; format: functional; procedure, shortened: as §1
[30] = system: Escherichia coli; assay: Antimicrobial activity against Escherichia coli after 24 hrs by spectrophotometry; format: functional; procedure, shortened: as §2
[31] = system: Staphylococcus aureus; assay: Antimicrobial activity against Staphylococcus aureus assessed as perturbed cell membrane at 2 times MIC measured after 24 hrs by scanning electron microscopy; format: functional, organism-based; procedure, shortened: as §3
[32] = system: Staphylococcus aureus; assay: Antimicrobial activity against Staphylococcus aureus preformed biofilms at 10 to 25 uM after 48 hrs; format: functional, organism-based
[33] = system: Pseudomonas syringae; assay: Bactericidal activity against Pseudomonas syringae pv. actinidiae 16027 at 1 to 20 times MIC after 24 hrs by time-kill assay; format: functional, organism-based; procedure, shortened: as §1

CCC(C)CCC(=O)N[C@H](CCN)C(=O)N[C@@H](CCN)C(=O)N[C@@H](CCN)C(=O)N[C@@H](CC(C)C)C(=O)N[C@H](Cc1ccccc1)C(=O)N[C@@H](CCN)C(=O)N[C@@H](CCN)C(=O)N[C@@H](CC(C)C)C(N)=O (stereo partly drawn) ({Hexanoyl(4ξ-Me)}-[dDab][Dab][Dab]L[dF][Dab][Dab]L-NH2)
Activity [1]: Active | Activity [2]: Active | Activity [3]: Active | MIC [4]: 1 µM (≈ 1 µg/mL) | Activity [5]: Active | Activity [6]: Active | Activity [7]: Active | Activity [8]: Active | hemolysis at 1 h, 100 µM [9]: 1.79% | MIC [10]: 2.5 µM (≈ 2.51 µg/mL) | Activity [11]: >2 deltalog10CFU/ml | Activity [12]: inactive | Activity [13]: Dose-dependent effect | inhibition [14]: Active | Activity [15]: Active | Activity [16]: Active | Activity [17]: Active | Activity [18]: Active | Activity [19]: Active | MIC [20]: 5 µM (≈ 5.02 µg/mL) | inhibition [21]: Active | Activity [22]: Active | Ratio [23]: 2 | Activity [24]: >3 deltalog10CFU/ml | Activity [25]: Active | Activity [26]: inactive | MIC [27]: 1 µM (≈ 1 µg/mL) | Activity [28]: Dose-dependent effect | Activity [29]: >3 deltalog10CFU/ml | MIC [30]: 2.5 µM (≈ 2.51 µg/mL) | Activity [31]: Active | Activity [32]: Active | Activity [33]: inactive
